For nine compounds, EBV-EA activation, viability and IC50 results are on record in ChEMBL document CHEMBL1158901, “Chemical constituents of Garcinia fusca: structure elucidation of eight new xanthones and their cancer chemopreventive activity” (J Nat Prod, 2003).

In data set [1] the test system is Raji. The experiment in a line: TPA-induced EBV-early antigen activation in human Raji cells at 3.2 nmol after 48 hrs relative to TPA. Particulars: human gammaherpesvirus 4.
The nature of data set [2]: Cytotoxicity against human Raji cells assessed as cell viability at 3.2 nmol after 48 hrs by trypan blue assay. Format: cell-based. The note with it: read-out: Activity. The procedure, abridged:
(§1)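 Raji cells grown to 10^6 cells/mL, pelleted and resuspended in RPMI 1640 with 10% FCS containing 4 mM n-butyric acid and 32 pmol TPA (20 ng/mL). Test compound added in DMSO at 32, 3.2 or 0.32 nmol (footnote also defines 16 nmol as 500 mol ratio). Incubated 48 h at 37 °C. Viable cells counted by Trypan Blue on a hemocytometer.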

A short description of data set [3]: Inhibition of TPA-induced EBV-early antigen activation in human Raji cells per 32 pmol TPA after 48 hrs. Format: cell-based, human gammaherpesvirus 4. The method in brief: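 EBV-EA induction in Raji cells by 4 mM n-butyric acid plus 32 pmol TPA in RPMI 1640/10% FCS, 37 °C for 48 h, with compound at mol ratios to TPA of 10 to 1000. EA-positive cells counted blind, ≥500 per assay, relative to TPA-only control. IC50 is the mol ratio to TPA giving 50% inhibition, estimated by probit transformation.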

Data set [4] has as its system Raji. The experiment in a line: TPA-induced EBV-early antigen activation in human Raji cells at 32 nmol after 48 hrs relative to TPA. Particulars: human gammaherpesvirus 4.
Data set [5] deals with Raji. Kind of data set: TPA-induced EBV-early antigen activation in human Raji cells at 0.32 nmol after 48 hrs relative to TPA. Particulars: human gammaherpesvirus 4.
Data set [6] has as its system Raji. The experiment in a line: TPA-induced EBV-early antigen activation in human Raji cells at 16 nmol after 48 hrs relative to TPA. Particulars: human gammaherpesvirus 4.
The nature of data set [7]: Cytotoxicity against human Raji cells assessed as cell viability at 0.32 nmol after 48 hrs by trypan blue assay. Type of data set: cell-based. The note with it: read-out: Activity. The method in brief: as §1
Data set [8] in a line: Cytotoxicity against human Raji cells assessed as cell viability at 16 nmol after 48 hrs by trypan blue assay. Format: cell-based. The note with it: read-out: Activity. The procedure, abridged:
as §1

Data set [9] can be described thus: Cytotoxicity against human Raji cells assessed as cell viability at 32 nmol after 48 hrs by trypan blue assay. Type of data set: cell-based. The note with it: read-out: Activity. The procedure, abridged: as §1

`COc1cc2oc3cc(O)c(OC)c(CC=C(C)C)c3c(=O)c2c(O)c1CC=C(C)C`: the EBV-EA activation in the data set with Raji [1] stood at 62.6%; with Raji [4] it was 0%; in the data set on Raji [5] it was 90.4%; in the data set on Raji [6] it was 20.5%. Also, the viability at 48 h, 3.2 nmol in [2] was over 80%. In data set [3], this compound had an IC50 of 270 molar ratio. Further, the viability at 48 h, 0.32 nmol in [7] was over 80%. Moreover, the viability at 48 h, 16 nmol in data set [8] was over 80%. Besides, in data set [9], the viability at 48 h, 32 nmol was found to be 70%.

With `COc1c(O)c(CC=C(C)C)c2oc3cc(O)c(CC=C(C)C)c(O)c3c(=O)c2c1CC=C(C)C`, the EBV-EA activation amounted to 59.2% in the data set with Raji [1], 0% with Raji [4], 83.8% with Raji [5] and 16.3% in the data set on Raji [6]. For the same compound, the viability at 48 h, 3.2 nmol in data set [2] was over 80%. In [3], this compound displayed an IC50 of 210 molar ratio. In [7], the viability at 48 h, 0.32 nmol was over 80%. Further, in [8], the viability at 48 h, 16 nmol is over 80%. In addition, the viability at 48 h, 32 nmol in [9] came to 70%.

In the case of `CC1=C(/C=C/C(C)=C/C=C/C(C)=C/C=C/C=C(C)/C=C/C=C(C)/C=C/C2=C(C)CCCC2(C)C)C(C)(C)CCC1` [BETA CAROTENE], the EBV-EA activation in the data set with Raji [1] stood at 82.7%; with Raji [4], 9.1%; with Raji [5], 100%; with Raji [6] it was 34.3%. The same compound had an IC50 in [3] of 400 molar ratio.

`COc1c(O)cc2oc3cc(O)c(CC=C(C)C)c(O)c3c(=O)c2c1C/C=C(\C)CCC=C(C)C` [COWANIN]: the EBV-EA activation amounted to 71.6% in the data set on Raji [1], 0% with Raji [4], 95.8% in the data set with Raji [5] and 33.6% in the data set with Raji [6]. In addition, the viability at 48 h, 3.2 nmol in [2] is over 80%. Moreover, the IC50 in data set [3] amounted to 320 molar ratio. Moreover, in [7], the viability at 48 h, 0.32 nmol is over 80%. Also, in data set [8], the viability at 48 h, 16 nmol is over 80%. Further, in [9], the viability at 48 h, 32 nmol is 70%.

As for `COc1c(O)cc2oc3cc(O)c(C/C=C(/C)CO)c(O)c3c(=O)c2c1C/C=C(\C)CCC=C(C)C` [COWANOL], the EBV-EA activation is 69.6% in the data set on Raji [1], 0% with Raji [4], 93.1% in the data set on Raji [5] and 30.5% in the data set with Raji [6]. In [2], the viability at 48 h, 3.2 nmol is over 80%. In addition, the IC50 in [3] came out at 310 molar ratio. Besides, the viability at 48 h, 0.32 nmol in data set [7] is over 80%. The viability at 48 h, 16 nmol in data set [8] was over 80%. Further, in [9], the viability at 48 h, 32 nmol was determined as 70%.

Turning to `COc1cc2c(=O)c3c(O)c(C/C=C(\C)CCC=C(C)C)c(O)cc3oc2cc1O` [COWAXANTHONE], the EBV-EA activation in the data set with Raji [1] came out at 76.6%; with Raji [4] it was 0%; in the data set with Raji [5] it was 97.5%; in the data set on Raji [6], 40.6%. Also, in [2], the viability at 48 h, 3.2 nmol was over 80%. The same compound came in with an IC50 in data set [3] of 398 molar ratio. In addition, the viability at 48 h, 0.32 nmol in [7] was over 80%. In addition, the viability at 48 h, 16 nmol in data set [8] was over 80%. In [9], the viability at 48 h, 32 nmol is 70%.

As for `COc1c(O)cc2oc3cc(O)c(CC=C(C)C)c(O)c3c(=O)c2c1CC=C(C)C` [MANGOSTIN], the EBV-EA activation in the data set with Raji [1] was determined as 60%; with Raji [4], 0%; with Raji [5], 89.2%; with Raji [6], 19.1%. In data set [2], the viability at 48 h, 3.2 nmol was over 80%. In data set [3], this compound yielded an IC50 of 220 molar ratio. Further, the viability at 48 h, 0.32 nmol in [7] is over 80%. For the same compound, in [8], the viability at 48 h, 16 nmol was over 80%. The viability at 48 h, 32 nmol in [9] came to 70%.

Turning to `CC(C)=CCC/C(C)=C/Cc1c(O)c(O)cc2oc3cc(O)c(CC=C(C)C)c(O)c3c(=O)c12` [NORCOWANIN], the EBV-EA activation in the data set on Raji [1] was 70.1%; in the data set with Raji [4], 0%; with Raji [5] it was 94.2%; with Raji [6] it was 31.9%. The viability at 48 h, 3.2 nmol in data set [2] is over 80%. Moreover, the IC50 in data set [3] came to 315 molar ratio. Moreover, the viability at 48 h, 0.32 nmol in data set [7] was over 80%. In data set [8], the viability at 48 h, 16 nmol was over 80%. The viability at 48 h, 32 nmol in [9] worked out at 70%.

Turning to `COc1c(O)cc2oc3cc(O)cc(O)c3c(=O)c2c1C/C=C(\C)CCC=C(C)C` [RUBRAXANTHONE], the EBV-EA activation in the data set on Raji [1] came out at 74.1%; in the data set on Raji [4] it was 0%; with Raji [5] it was 96.8%; with Raji [6] it was 39.5%. Further, the viability at 48 h, 3.2 nmol in data set [2] is over 80%. The IC50 in [3] stood at 340 molar ratio. The viability at 48 h, 0.32 nmol in data set [7] was over 80%. Besides, in [8], the viability at 48 h, 16 nmol was over 80%. In addition, the viability at 48 h, 32 nmol in data set [9] worked out at 70%.
